An excerpt weighted towards active compounds, which were near 4.6% of everything screened.
CHO parental Ca – counter-screen for OX1R antagonists: effect in parental CHO cells. inhibition, % at 5.6 µM. 330,000 compounds, 0.63% hits. parental CHO-K1, ATP-induced calcium, Fluo-8 fluorescence;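 active means inhibition above that plate's mean sample inhibition plus 3 SD, cut at about 26% in these data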;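 further: 0% = ATP-challenged DMSO wells and 100% = DMSO wells without ATP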
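Test system: parental CHO cells; detection: calcium-sensitive Fluo-8 fluorescence; evaluation: percent inhibition of calcium signal; also added: ATP as calcium-mobilizing challenge; repeats: one well per compound; control set: ATP-challenged DMSO wells low, unchallenged DMSO wells high; compound: single nominal dose of 5.6 µM per compound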
TAAR1 antagonist – human TAAR1 antagonism. inhibition, % at 3 µM. 360,000 compounds, 1.5% hits. Q96RJ0. CHO RD-HGA16 TAAR1, Fluo-8 calcium fluorescence, antagonist. AID 624466;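 active means inhibition above a per-plate cutoff, the mean inhibition of test compounds on that plate plus 3 SD, cut at about 49% in these data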;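 further: 0% = DMSO plus EC80 beta-PEA response and 100% = DMSO alone without agonist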
Target sequence (Q96RJ0 whole entry, looked up): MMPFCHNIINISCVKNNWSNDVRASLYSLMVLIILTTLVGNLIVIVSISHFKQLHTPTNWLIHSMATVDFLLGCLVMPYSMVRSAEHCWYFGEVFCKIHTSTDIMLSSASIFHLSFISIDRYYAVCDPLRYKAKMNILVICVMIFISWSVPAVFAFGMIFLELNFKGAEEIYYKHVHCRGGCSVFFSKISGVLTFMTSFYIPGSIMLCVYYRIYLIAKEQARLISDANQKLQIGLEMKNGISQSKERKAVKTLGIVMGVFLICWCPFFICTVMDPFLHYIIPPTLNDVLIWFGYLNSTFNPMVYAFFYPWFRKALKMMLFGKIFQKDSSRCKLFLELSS
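Test system: RD-HGA16 CHO cells with stable hTAAR1 and Gα16 / Probe or stimulus: EC80 β-phenethylamine stimulus / Times: seeding 17-24 h prior, 75-min 37 °C, 30-min RT dye loading / Detection: Fluo-8 calcium-sensitive fluorescence / Read-out basis: % inhibition scaled between DMSO and EC80 PEA controls / Repeats: singlicate, one well per test compound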
TAAR1 ag – agonists of human TAAR1; Q96RJ0; CHO RD-HGA16 TAAR1, Fluo-8 calcium fluorescence; vehicle wells 0%, saturating PEA agonist 100%; activation, % at 3 µM; 360,000 compounds, 0.99% hits; AID 624467;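 active means activation above the mean activation of all test compounds in the run plus 3 SD, cut at about 38% in these data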
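System: CHO-derived RD-HGA16 cells with stable Gα16 and human TAAR1 / Times: 17-24 h plating, Fluo-8 75 min 37 °C, 30 min RT / Technique: calcium-sensitive Fluo-8 signal, excitation 470-495, emission 515-575 nm / Measure: % activation relative to PEA EC100 response / Benchmarks: DMSO and PEA EC100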
OX1R antag-1 – antagonists of human orexin 1 receptor (OX1R); O43613; OX1R-expressing cells, FRET antagonist read-out; inhibition, % at 6.6 µM; 330,000 compounds, 1.8% hits; in the data active means inhibition mostly above about 38%, no sharp cut-off; inactive means mostly below about 40%;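 further: 0% = agonist challenge alone and 100% = reference antagonist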
GPR7 antag – antagonists of human GPR7 (neuropeptides B/W receptor 1); 290,000 compounds, 1.1% hits; P48145; inhibition, % at 4.4 µM; GPR7-expressing cells, fluorescence antagonist assay; in the data active means inhibition above about 16%, passing the limit was not always enough;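 further: cells stimulated with the agonist NPW; 0% = agonist with vehicle and 100% = vehicle without agonist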
Target sequence (P48145 whole entry, looked up): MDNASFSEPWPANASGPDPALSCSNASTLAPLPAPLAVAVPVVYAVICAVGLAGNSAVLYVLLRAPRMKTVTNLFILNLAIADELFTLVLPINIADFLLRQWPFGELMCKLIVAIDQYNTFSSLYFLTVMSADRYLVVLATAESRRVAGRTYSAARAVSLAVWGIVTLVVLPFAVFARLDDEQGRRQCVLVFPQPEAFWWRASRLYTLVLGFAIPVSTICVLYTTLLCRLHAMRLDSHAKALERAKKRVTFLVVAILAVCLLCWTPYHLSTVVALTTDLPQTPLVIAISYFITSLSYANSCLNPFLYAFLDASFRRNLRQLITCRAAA
OX1R antag-2 – antagonists of human orexin 1 receptor. CHO/OX1R cells, Fluo-8 calcium fluorescence, orexin A. AID 434989. 330,000 compounds, 0.43% hits. inhibition, % at 5 µM. O43613;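 active means inhibition above its plate's threshold, mean inhibition of all tested compounds on the plate plus 3 SD, cut at about 37% in these data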;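 further: 0% = orexin A challenge wells and 100% = SB-334867-A antagonist wells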
GPR7 antag cf – human GPR7 antagonism, confirmation assay | shares compounds with GPR7 antag | GPR7-expressing cells, calcium fluorescence antagonist mode | inhibition, % at 4.4 µM | 2,400 compounds, 52% hits | AID 1952; in the data active means inhibition above about 24%;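 further: stimulated with the GPR7 agonist NPW; 0% = agonist plus vehicle and 100% = vehicle alone without agonist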
MCHR1 antag – counter-screen for GPR7 antagonists: antagonists of human MCHR1. shares compounds with GPR7 antag. MCHR1-expressing cells, fluorescence antagonist assay. inhibition, % at 4.4 µM. 2,400 compounds, 62% hits; in the data active means inhibition above about 22%;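 further: 0% = vehicle with agonist and 100% = vehicle without agonist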
* marks the source's active call; other numbers are inactive results; · = not tested or not shown.

SMILES	CHO parental Ca	TAAR1 antagonist	TAAR1 ag	OX1R antag-1	GPR7 antag	OX1R antag-2	GPR7 antag cf	MCHR1 antag
O=C(N/N=C/c1cccc(OC(=O)c2ccco2)c1)c1ccc(F)cc1	-10.8	18.3	-1.5	10.4	21.6*	-20.9	16.3	23.4*
CC(=O)c1ccc(COC(=O)Cc2ccc([N+](=O)[O-])cc2)cc1	-3.2	26.1	2.3	21.2	29.7*	2.2	39.1*	52.4*
CCOc1ccc(CN(C)CC(O)COC(c2ccc(OC)cc2)c2ccc(OC)cc2)cc1 (configuration not stated)	7.1	-7.1	28.9	-0.1	30.7*	-2.1	33.2*	45.0*
COC(=O)c1c(NC(=O)CN2CCCC(C)C2)c2c(C)cccc2n1C (configuration not stated)	-18.3	-0.7	4.7	2.7	25.9*	-22.2	14.1	27.1*
O=[N+]([O-])c1ccc2nc(-c3ccncc3)[nH]c2c1	-9.4	-23.1	1.5	17.3	-18.5	-4.9	·	·
CC(=O)c1ccc(NC(=S)NC(C)c2ccc(Cl)cc2Cl)cc1 (configuration not stated)	64.4*	37.7	41.5*	10.5	43.6*	72.5*	60.8*	73.2*
CCCCN1C(=S)SC(C)(C)C1/[N+]([O-])=C/c1ccc(S(=O)(=O)NC)cc1 (configuration not stated)	3.2	23.4	5.7	3.5	5.8	-13.0	·	·
CCC(Oc1ccccc1)C(=O)Nc1ccc(S(=O)(=O)NCC2CCCO2)cc1 (configuration not stated)	7.1	-0.5	36.3	7.6	22.5*	8.0	-12.7	34.5*
c1ccc(-c2cn(C[C@H]3CC[C@@H]([C@@H]4CC[C@H](Cn5cc(-c6ccccc6)nn5)O4)O3)nn2)cc1	-23.6	8.6	12.9	36.0	8.7	-42.7	·	·
Clc1ccc(Cn2ncc3c(NCc4ccco4)ncnc32)c(Cl)c1	2.5	53.3*	11.5	59.5	28.0*	18.2	36.9*	55.5*
O=[N+]([O-])c1ccccc1S(=O)(=O)NCCSc1ccccc1	-14.1	-10.4	6.0	11.4	-9.7	-10.6	·	·
COc1ccc2[nH]c(C(=O)O)c(NS(=O)(=O)c3ccc(OC)c(OC)c3)c2c1	10.6	-5.2	3.8	22.0	22.5	-17.5	·	·
CCC1Oc2ccc(C)cc2N(CC(=O)NC2CCCCC2)C1=O (configuration not stated)	-8.5	-4.0	-2.5	6.7	31.8*	-18.5	20.1	16.1
O=c1c2ccccc2sn1-c1ccc(S(=O)(=O)N2CCCC2)cc1	2.3	8.2	15.6	9.1	2.2	-3.0	·	·
N=c1c(C(=O)NCCc2ccccc2)cc2c(=O)n3ccccc3nc2n1CCCN1CCOCC1	-4.6	-7.9	-1.1	44.8*	36.6*	-6.9	34.6*	16.7
COC(=O)CC1(C(=O)OC)Oc2ccc(Br)cc2C(=O)N1c1cccc(Cl)c1Cl (configuration not stated)	-29.1	11.2	3.0	10.4	29.9*	-15.9	32.0*	53.3*
CC1CC(C)CN(CCCNC(=O)c2ccc3c(c2)N(Cc2ccccc2)C(=O)c2ccccc2S3=O)C1 (configuration not stated)	-18.9	-4.0	6.5	14.1	35.2*	-15.7	22.5	1.3
O=[N+]([O-])c1ccccc1S(=O)(=O)NCCc1ccncc1	-0.2	6.5	3.0	15.1	-16.5	-4.8	·	·
CC(C)CN(Cc1c(O)ccc2ccccc12)CC(C)C	-3.2	-1.0	6.6	19.9	-13.2	-18.5	·	·
CCc1ccc(-c2cc(C)no2)cc1S(=O)(=O)NCCN1CCC(C)CC1	-33.5	-21.5	0.2	11.4	-2.4	-27.6	·	·
c1ccc(-c2nnc(-c3ccccc3)c(-c3c[nH]c4ccccc34)n2)cc1	0.8	-0.4	5.7	31.9	18.8	-10.4	·	·
CCOc1ncccc1C(=O)Nc1ccc2c(c1)OCO2	-19.8	-30.6	-1.8	11.5	-4.3	-15.0	·	·
Cc1csc(NC(=O)c2nc3nc(C)cc(C)n3n2)n1	4.0	13.5	0.6	28.4	0.2	-13.6	·	·
Cc1ccc(NC(=S)N2CCC(C(N)=O)(N3CCCCC3)CC2)c(C)c1	3.5	-19.2	6.0	12.6	-3.7	-5.7	·	·
O=C(COC(=O)c1cc([N+](=O)[O-])ccc1N1CCOCC1)NCc1ccccc1	·	-9.4	1.0	·	·	·	·	·
SMILES	CHO parental Ca	TAAR1 antagonist	TAAR1 ag	OX1R antag-1	GPR7 antag	OX1R antag-2	GPR7 antag cf	MCHR1 antag
COc1cccc(OCc2cc(C(=O)NCc3cnc4ccccn34)no2)c1	-1.0	10.3	15.0	15.2	29.8*	-9.3	32.9*	48.2*
COc1ccc(OC)c(NC(=O)CSc2nnc(N)s2)c1	3.9	1.1	5.1	5.7	-13.1	-16.4	·	·
Cc1cccn2c(=O)c3cc(C(=O)NCc4ccco4)c(=N)n(C4CCCC4)c3nc12	-17.7	-9.6	-5.5	19.3	5.4	-12.4	·	·
Cc1ccc(OCC(=O)NCc2cccnc2)cc1	-10.9	-4.7	3.5	18.8	24.0*	-2.9	-4.9	5.3
Cc1[nH]c2ccc(C(=O)OCCN(C)C)cc2c1C	-8.4	-10.4	16.7	15.0	-10.9	-4.4	·	·
O=c1c2ccccc2nc(-c2ccco2)n1Cc1ccccc1	-17.8	25.3	16.4	6.5	-5.0	-17.5	·	·
O=C(N/N=C/c1cc([N+](=O)[O-])ccc1O)c1cccc2ccccc12	28.2	-2.9	-1.4	31.8	26.8*	12.6	4.6	6.8
Cc1cccc(NC(=O)C2(c3ccc([N+](=O)[O-])cc3)CCCC2)c1	36.4*	0.0	47.8*	26.6	32.9*	40.6	36.2*	36.4*
CC(C)c1c(C(=O)N/N=C/c2ccncc2)nnn1-c1nonc1N	13.7	10.6	3.3	10.5	6.3	-13.3	·	·
O=[N+]([O-])c1ccc(Nc2ccccc2O)c2nonc12	·	-8.5	4.1	·	-12.3	·	·	·
CCNC(=O)NC(=O)C(C)OC(=O)c1oc2ccc(OC)cc2c1C (configuration not stated)	-7.1	-7.6	0.5	8.6	38.1*	-15.1	7.9	15.0
COc1ccc(CCNC(=O)C(=O)NCC2OCCCN2S(=O)(=O)c2cc(C)ccc2C)cc1 (configuration not stated)	-29.9	-4.0	4.7	29.1	-19.4	-28.9	·	·
CCN(CC)c1ccc(S(=O)(=O)N2CCOCC2)cc1NC(=O)CNCc1ccccc1	-9.6	-3.4	1.2	9.4	24.2*	-1.5	31.4*	28.7*
O=C(COc1ccccc1)N(Cc1cc2ccccc2[nH]c1=O)CC1CCCO1 (configuration not stated)	-18.2	-7.5	6.2	12.1	-8.9	-23.8	·	·
COCCn1c(=N)c(C(=O)NCCc2ccc(OC)cc2)cc2c(=O)n3cccc(C)c3nc21	-18.6	-3.8	2.7	29.5	-5.4	-36.4	·	·
